Only some compounds are listed: those with a hit (about 2.7% of all), similar ones and a draw of the others.
hDAT+cocaine – modulates human dopamine transporter uptake under cocaine | 110,000 tested, 1.3% active | Q01959 | B-score at 10 µM | LLC-PK1 hDAT cells, [14C]-dopamine uptake with cocaine IC80; actives deviate in either direction | AID 449768;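 active means Z score or B-score, a plate-position-corrected score, falls beyond the plate's 99.7% confidence bounds, in either direction; inactive means both scores lie inside the 99.7% bounds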;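 further: scored against the spread of the other compound wells on the same plate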
PLK1 kinase inh – PLK1 (human) kinase inhibition; P53350; recombinant PLK1 kinase, TR-FRET peptide phosphorylation; inhibition, % at 10 µM; 97,000 tested, 0.53% active;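 active means inhibition of 50% or more in the single-concentration screen; inactive means inhibition below 50%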;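 further: 0% = DMSO max control and 100% = H-89 dihydrochloride min control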
Plk1 PBD FP – blocks phosphopeptide binding to human Plk1 polo box domain | P53350 | Plk1 PBD phosphopeptide binding, fluorescence polarization | inhibition, %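 (tested at about 20 µM)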 | 97,000 tested, 0.13% active | AID 693; in the data active means inhibition above about 34%, passing the limit was not always enough
PTPN22 inh 2 – blocks human PTPN22 phosphatase activity | AID 640 | 96,000 tested, 0.21% active | recombinant LYP catalytic domain, DiFMUP fluorescence | inhibition, % at 2 µM | Q9Y2R2;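 active means inhibition at 2 µM at or above a set limit, the screen mean plus 3 SD, cut at about 24% in these data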;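 further: 0% = DMSO with enzyme and 100% = enzyme fully blocked by orthovanadate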
Rev-RRE block – disrupts HIV-1 Rev binding to RRE RNA; AID 704; P05866; Rev peptide-RRE RNA binding, FRET; inhibition, % at 8 µM; 97,000 tested, 0.79% active;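 active means inhibition above the screen-wide mean plus 3 SD, cut at about 35% in these data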;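 further: 0% = median DMSO wells and 100% = median Neomycin B control wells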
Target sequence (P05866 whole entry, looked up): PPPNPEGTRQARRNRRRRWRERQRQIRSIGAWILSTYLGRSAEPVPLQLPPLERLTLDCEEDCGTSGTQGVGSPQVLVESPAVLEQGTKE
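System: Cy5-labelled duplex RRE RNA binding fluorescein-labelled HIV Rev peptide; Signal: fluorescein-to-Cy5 FRET, 480 nm excitation; Also added: labelled Rev peptide; Compound: one concentration, 8 µM nominal; Buffer or medium: HEPES pH 7.5 salt buffer with EDTA; Read-out: % inhibition of FRET ratio versus controls; Schedule: 5 min preincubation and 15 min binding, 25 °C.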
PTPN22 act – increases human PTPN22 phosphatase activity; Q9Y2R2; recombinant LYP, DiFMUP fluorescence; 0 = plate median, 100 = signal doubled; activation, % at 2 µM; 96,000 tested, 0.11% active; AID 697;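 active means activation at 2 µM above a set limit, the mean plus 5 SD, cut at about 37% in these data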
Starred values were filed as active, the others as inactive; · = not tested or not shown; [ ] = another dose, or the depositor's remark.

SMILES	hDAT+cocaine	PLK1 kinase inh	Plk1 PBD FP	PTPN22 inh 2	Rev-RRE block	PTPN22 act
CCN(CC)CCC(c1ccc2c(c1)OCO2)c1c(O)cc(OC)cc1OC (stereo not given)	-0.4	·	·	·	·	·
O=C(Cn1c(S(=O)(=O)Cc2ccccc2)nc2ccccc21)N1CCCCC1	0.8	-9	2	4	1	-5
CC(=O)c1ccc(OCC(O)CN2CCN(c3ccccn3)CC2)cc1 (stereo not given)	0.72	69*	4	·	4	·
Cc1cc2n(c1)CCn1c(C)ccc1-2	1.8	5	14	-2	46*	2
CCCCNC(=O)c1ccc(NC(=O)C2CCCO2)cc1 (stereo not given)	0.59	·	·	·	·	·
COCCCNC(=O)c1ccc(CS(=O)(=O)c2ccc(OC)cc2)o1	0.21	·	·	·	·	·
CC(=O)Nc1nonc1NC(=O)c1ccc(C(C)(C)C)cc1	0.096	-12	17	58*	4	-59
CCOC(=O)C(C(=O)OCC)c1cc(Br)c2noc3c2c1C(=O)c1ccccc1-3	-0.74	2	-14	9	58*	-11
Nn1c(Nc2ccccc2)nc2sc3c(c2c1=O)CCC3	3.7*	-8	7	2	8	-4
COc1ccc(-c2csc(NCCc3nc4cc(C(=O)NCCCO)ccc4n3Cc3ccc(C)cc3)n2)cc1	2.4	·	·	·	·	·
CN1CCCc2cc3c(C(F)(F)F)cc(=O)oc3nc21	-0.2	-19	-11	1	71*	-2
Nc1nc(CN2CCN(c3ccc(F)cc3)CC2)nc(N2CCCc3ccccc32)n1	-2.7*	-6	2	9	5	-8
Cc1ccc(C)c(Nc2ncnc3nc[nH]c23)c1	-0.91	41	1	-3	5	0
COc1ccc(C2=CC(c3c(C)nn(-c4ccccc4)c3Cl)n3nnnc3N2)cc1OC (stereo not given)	0.43	-2	-23	11	51*	-12
CCC1(C)Cc2c(sc3nnn(Cc4ccccc4Cl)c(=O)c23)CO1 (stereo not given)	-0.0037	-8	29	-2	9	6
COc1cccc(CNC(=O)C2CCCN(S(=O)(=O)c3c(C)[nH]c(=O)[nH]c3=O)C2)c1 (stereo not given)	-0.0061	2	0	12	2	-10
O=[N+]([O-])c1ccc(N2CCN(S(=O)(=O)c3ccc(Cl)cc3)CC2)cc1NCc1cccnc1	0.18	-7	-10	24*	3	-20
Cc1nc2ccc(S(=O)(=O)NCC(=O)NCc3ccc4c(c3)OCO4)cc2s1	-0.21	-11	-10	27*	2	-27
CCC(C)NS(=O)(=O)c1ccc(OC)c(Cl)c1Cl (stereo not given)	0.011	-6	-14	0	7	0
Cc1cc(NC(=O)CSc2nc3ccc(Cl)cc3[nH]2)no1	-0.3	50*	10	-12	1	12
COc1ccc2cc(C3(C)NC(=O)NC3=O)ccc2c1 (stereo not given)	-0.001	-13	-41	-3	37*	0
O=c1c2c([nH]c3ccc(Br)cc13)CCCC2	-1.8	·	·	·	·	·
CC1CC(C)CN(C(=O)CSc2nc(Cc3cccs3)nc3ccccc23)C1 (stereo not given)	0.65	-9	15	·	1	·
Cc1cc(C)n2nc(SCc3cc(=O)oc4cc(O)ccc34)nc2n1	-0.64	-4	2	29*	-2	-28
CC(=O)n1cc([C@@H]2C=C(C(=O)NCc3ccccc3)O[C@H](OCc3ccc(CO)cc3)C2)c2ccccc21	2.2*	·	·	·	·	·
SMILES	hDAT+cocaine	PLK1 kinase inh	Plk1 PBD FP	PTPN22 inh 2	Rev-RRE block	PTPN22 act
CCCCc1ccc(N=N/C(C(=O)Nc2ccc(NC(C)=O)cc2OC)=C(/C)O)cc1	·	-12	·	·	·	·
O=C1N/C(=C\c2ccc(O)cc2)C(=O)c2ccccc21	-0.28	-14	13	0	69*	2
Cc1nc2ncnn2c(N2CCN(C(c3ccccc3)c3ccccc3)CC2)c1C	3.2*	-6	-4	6	7	-8
Cc1cccc(N(C(=O)c2ccc(Cl)cc2)C2CS(=O)(=O)CC2OC(=O)c2ccc(Cl)cc2)c1 (stereo not given)	-0.19	-2	-31	25*	0	-21
CS(=O)(=O)N1c2ccccc2[C@]2(Br)C[C@H]3C(=O)N[C@@H](Cc4ccccc4)C(=O)N3[C@H]12	0.71	·	·	·	·	·
CCCCN1C2=C(C(=O)CCC2)C(c2ccc(Cl)c(Cl)c2)C2=C1c1ccccc1C2=O (stereo not given)	-0.27	-11	22	9	16	-6
CCOC(=O)C1=C(C)N=c2s/c(=C\c3cccn3C)c(=O)n2C1c1cccc(OC)c1OC (stereo not given)	0.7	-15	-74	8	88*[fluorescence artefact?]	-5
COc1ccc(S(=O)(=O)N2CCCC(C(=O)Nc3cccc(C(C)=O)c3)C2)cc1 (stereo not given)	1.9*	-7	3	-14	3	14
CCCSc1nnc(-c2c[nH]c3ccccc23)n1CC	0.66	60*	1	·	11	·
CCOC(=O)C(C(C)=O)C(c1ccc(OC)cc1)C(C(C)=O)C(=O)OCC (stereo not given)	0.0094	-17	-3	-1	6	5
C/C(CCc1ccc2c(c1)OCO2)=N\N=C1\NC(=O)CC(C(=O)Nc2ccc(Cl)cc2)S1 (stereo not given)	-0.065	-10	-1	-3	0	6
O=C(NCC1COc2ccccc2O1)Nc1ccccc1F (stereo not given)	-1.5	·	·	·	·	·
CC1CCC(NC(=O)c2ccc3c(c2)S(=O)(=O)c2ccccc2C3=O)CC1 (stereo not given)	0.79	·	·	·	·	·
CCOC(=O)N1CCN(C(=O)CN(c2cccc(C(F)(F)F)c2)S(C)(=O)=O)CC1	-8.7*	0	-5	10	2	-12
CCC(C)Nc1nc(-c2cccc(OC)c2O)nc2ccccc12 (stereo not given)	3.7*	-10	-15	4	2	-6
CC(=O)c1ccc(OCC(O)CN2CCN(CC(O)COc3ccc(C(C)=O)cc3)CC2)cc1 (stereo not given)	0.094	-9	6	0	2	0
N=c1n(CCO)c2ccccc2n1CCOc1ccc(Cl)cc1Cl	3*	27	-27	6	3	-9
Nc1nnc(SCc2cccc(C(F)(F)F)c2)s1	-2.7*	-10	-4	-4	3	1
CN(C)c1ccc(/C=C/c2cc[n+](C)cc2)cc1	-3.7*	-43	-83	-6	49*[fluorescence artefact?]	2
Cc1nc2c(c(=O)n1CCC1=CCCCC1)c1nc3ccccc3nc1n2/N=C/c1ccccc1	-0.016	-3	-1	39*	2	-39
COc1ccccc1C1C=C(c2ccc(C)cc2)Nc2nnnn21 (stereo not given)	-0.59	-18	19	-4	5	2
CC1CCN(C(=O)Cn2cc3c(n2)CCCC3)CC1	-0.43	-8	-20	-19	5	18
Cc1cccc2[nH]c3c(N4CCC5(CC4)OCCO5)ncnc3c12	0.1	-10	-15	-5	4	9

Source: PubChem (several laboratories)
